Results published in PMC11349029 (Science translational medicine, 2016).
Residues, ends and D or L forms follow the SMILES beside them. No end group written: not given here. *: point of attachment. Cbz = O=C(OCc1ccccc1)*

What was measured:
[1] = system: AR55Q (polyQ-AR); assay: Western blotting of upper AR isoform in HEK293T cells; type: cell-based, human; conditions: for accumulation of the upper AR isoform (p21Cip1 experiments) / effect on upper AR isoform upon overexpression of wtCDK2: HEK293T AR55Q; for accumulation of the upper AR isoform (p21Cip1 experiments): 5 or 100 nM OA, 10 μM forskolin, 100 nM PACAP, 24 hours; for effect on upper AR isoform upon overexpression of wtCDK2: 10 μM forskolin or 100 nM PACAP; for mobility of S96A and S96D phosphomutants: HEK293T, AR55Q-S96A, AR55Q-S96D, 100 nM PACAP (5 hours), SDS-PAGE, n = 4
[2] = system: AR; conditions: cited from earlier work
[3] = system: AR55Q (polyQ-AR); assay: PolyQ-AR accumulation and turnover in HEK293T cells; type: cell-based, human
How it was run: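 AR55Q was expressed in HEK293T cells (DMEM, 10% heat-inactivated FBS, 2 mM L-glutamine, 37°C, 5% CO2) by polyethylenimine transfection the day after plating. For turnover, cells got cycloheximide 10 μg/ml plus 10 μM forskolin; separately, empty vector or wtPKA plus 10 μM MG132 for 5 h. AR was immunoblotted after 7% SDS-PAGE against a β-tubulin loading control.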

[4] = system: p21^Cip1; assay: p21Cip1 expression in cells; type: cell-based; conditions: fig. S13, A to D
[5] = system: CDK2/p21^Cip1; assay: Binding of CDK2 to p21Cip1 in SBMA cells; type: cell-based; conditions: fig. S13E
[6] = system: AR100Q (polyQ-AR); assay: Western blotting of upper AR isoform in MN-1 cells; type: cell-based, mouse motor neuron–derived MN-1 cells; conditions: 10 μM forskolin (5 hours); n = 3
[7] = system: AR100Q (polyQ-AR); assay: Western blotting of upper AR isoform in primary cortical neurons; type: cell-based, rat primary cortical neurons; conditions: 10 μM forskolin (5 hours); n = 4
How it was run: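 Cortical neurons came from embryonic day 18 Sprague-Dawley rats, dissociated with papain/DNase/cysteine and plated at 40,000 cells/cm² on poly-L-lysine in Neurobasal/B-27/GlutaMAX. At 6–7 DIV they were transduced with lentivirus (MOI 10) expressing AR24Q or AR100Q plus EGFP. Neurons were treated with 10 μM forskolin for 5 h, and AR upper and lower isoforms were immunoblotted with loading controls; n = 4.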

[8] = system: SBMA MN-1 cells; assay: Caspase 3 assay in MN-1 cells; type: cell-based, mouse; conditions: SBMA MN-1 cells (AR65Q), 48 hours
[9] = system: AR55Q phosphorylated at Ser^96; assay: Western blotting of Ser96-phosphorylated AR in HEK293T cells; type: cell-based, human; conditions: 10 μM forskolin or 100 nM PACAP, 5 hours, n = 5 to 10
How it was run: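 HEK293T cells expressing AR55Q or AR55Q-S96A were treated with 10 μM forskolin or 100 nM PACAP for 5 hours. Lysates were run on 7% SDS-PAGE and blotted to nitrocellulose. Blots were probed with antibodies to Ser96-phosphorylated and total AR and detected by chemiluminescence or infrared imaging. n = 9 to 10 and 5 independent experiments.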

[10] = system: polyQ-AR; assay: PolyQ-AR aggregation in HEK293T cells; type: cell-based, human; conditions: high–molecular weight species in stacking gel, SDS-PAGE; fig. S18
[11] = system: AR112Q (polyQ-AR); assay: PolyQ-AR aggregation in PC12 cells; type: cell-based, rat PC12 cells; conditions: doxycycline 10 μg/ml, 10 nM DHT, 10 μM forskolin, 24 hours, n = 3
[12] = system: polyQ-AR; assay: Atomic force microscopy of polyQ-AR oligomers; type: cell-based; conditions: Sf9 insect cells; 10 nM DHT and 10 μM forskolin, 24 hours; n = 15 to 25
[13] = system: healthy male subjects; conditions: cited from earlier work
[14] = system: animal models of AD, PD and HD; conditions: cited from earlier work
[15] = system: AC/PKA pathway; conditions: cited from earlier work
[16] = system: PAC1 receptor; conditions: cited from earlier work
[17] = system: cAMP (EPAC biosensor), SBMA MN-1 cells; assay: BRET cAMP biosensor assay in MN-1 cells; type: cell-based, mouse; conditions: SBMA MN-1 cells (AR65Q); different concentrations of PACAP, 20 min; n = 4
How it was run: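 MN-1 cells were transfected with an EPAC cAMP BRET biosensor (Renilla luciferase N-terminal, YFP C-terminal) 24 h after seeding. After another 24 h they were replated at 80,000 cells/well in phenol red–free MEM with 2% FBS, 10 mM Hepes and 2 mM glutamine, with or without 10 nM DHT for 24 h. Wells were read in PBS (Ca/Mg, 0.003% ascorbic acid) with 5 μM coelenterazine h for about 20 min after agonist; cAMP binding lowers the signal.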

[18] = system: SBMA MN-1 cells; assay: Trypan blue assay in MN-1 cells; type: cell-based, mouse; conditions: MN-1 cells expressing AR100Q, 100 nM PACAP, 96 hours, n = 8
How it was run: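 MN-1 cells stably expressing AR100Q were grown in DMEM with 10% FBS, 2 mM L-glutamine and gentamicin 0.05 mg/ml at 37°C, 5% CO2. Cells were given DHT plus vehicle or 100 nM PACAP for 96 hours.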

[19] = system: cAMP; assay: cAMP levels in vivo; set-up: species or system mouse; conditions: fig. S21; intranasal
[20] = cited from earlier work
[21] = cited from earlier work; remark: listed apart in the source

For `C[C@]12CCC(=O)C[C@@H]1CC[C@@H]1[C@@H]2CC[C@]2(C)[C@@H](O)CC[C@@H]12` [DHT, dihydrotestosterone], the “accumulation of the upper AR isoform, increase” value [1] is listed as “about 1.2 fold” and the AR stabilization [2] is listed as “stabilizes”.
In the case of `CC(C)C[C@@H](C=O)NC(=O)[C@H](CC(C)C)NC(=O)[C@H](CC(C)C)NC(=O)OCc1ccccc1` [MG132] (Cbz-Leu-Leu-Leu-aldehyde), the “effect of PKA and OA on polyQ-AR” value ([3]; HEK293T AR55Q, 10 μM MG132 (5 hours), n = 3) is reported as “abolished”.
For `C=C1[C@@H](O)[C@@H]2O[C@]3(CC[C@H](/C=C/[C@@H](C)[C@@H]4CC(C)=C[C@@]5(O[C@H](C[C@@](C)(O)C(=O)O)CC[C@H]5O)O4)O3)CC[C@H]2O[C@@H]1[C@@H](O)C[C@H](C)[C@H]1O[C@@]2(CCCCO2)CC[C@H]1C` [Okadaic acid], the “accumulation of the upper AR isoform (p21Cip1 experiments)” value ([1]; n = 3) was “decreased accumulation”, the “expression of p21Cip1” value [4] was “induced the expression” and the “binding of CDK2 to p21Cip1” value [5] was “increased the binding”.
For `CC[C@H](CO)Nc1nc(NCc2ccccc2)c2ncn(C(C)C)c2n1` [Roscovitine, roscovitine], the “accumulation of the upper isoform of polyQ-AR, phosphatase/kinase inhibitors” value ([1]; HEK293T expressing AR55Q, fig. S5, S6) was “specifically decreased the accumulation”.
For `C=C[C@@]1(C)CC(=O)[C@]2(O)[C@@]3(C)[C@@H](O)CCC(C)(C)[C@@H]3[C@H](O)[C@H](OC(C)=O)[C@@]2(C)O1` [forskolin], the “accumulation of the upper AR isoform (p21Cip1 experiments)” value ([1]; n = 3) was “decreased accumulation”, the “effect on upper AR isoform upon overexpression of wtCDK2” value ([1]; 5 hours, n = 3) was “blocked” and the “accumulation of the upper isoform of polyQ-AR” value ([1]; HEK293T expressing AR55Q, 10 nM DHT and 10 μM forskolin, 5 hours, n = 3) was “decreased the accumulation”. For the same molecule, the “mobility of S96A and S96D phosphomutants” value [1] was “not affected”, the “upper-isoform accumulation of polyQ-AR, MN-1 cells” value [6] was “decreased” and the “upper-isoform accumulation of polyQ-AR, primary rat cortical neurons” value [7] was “decreased”. The “caspase 3 activity, forskolin” value ([8]; 10 μM forskolin, n = 6 to 9) was “significant decrease”, the “amount of polyQ-AR phosphorylated at Ser96” value [9] was “significantly reduced” and the “expression of p21Cip1” value [4] was “induced the expression”. The “binding of CDK2 to p21Cip1” value [5] was “increased the binding”, the “polyQ-AR aggregation, HEK293T cells” value [10] was “reduced” and the “polyQ-AR aggregation, PC12 cells” value [11] was “reduced”. For the same molecule, the “shift from annular to fibrillar oligomers caused by polyQ expansion” value [12] was “reversed”, the “reduction of polyQ-AR accumulation” value ([3]; HEK293T AR55Q, 10 μM forskolin, cycloheximide 10 μg/ml, n = 5) was 80% and the AR transcript levels ([3]; fig. S19C) was “without altering”.
In the case of “PACAP38: main PACAP peptide in mammals (137061-48-4, Calbiochem)”, the “tolerability, intranasal administration” value [13] is listed as “well tolerated”, the neuroprotective effects [14] is listed as “strong neuroprotective effects” and the “stimulation of cAMP production” value ([15]; general statement in discussion, no reference given) is listed as “stimulate cAMP production”.
In the case of “acetyl–[Ala^15, Ala^20]PACAP1–38–propylamide [Peptide 6]”, the PAC1 receptor agonism [16] is given as “superagonist”.
In the case of “pituitary adenylyl cyclase activating polypeptide [PACAP]”, the “accumulation of the upper AR isoform (p21Cip1 experiments)” value ([1]; n = 3) is reported as “decreased accumulation”, the “effect on upper AR isoform upon overexpression of wtCDK2” value ([1]; 5 hours, n = 3) is reported as “blocked” and the “reduction of the accumulation of the upper isoform of polyQ-AR” value ([1]; HEK293T expressing AR55Q, 10 nM DHT and 100 nM PACAP, 5 hours, n = 9) is reported as 35%. The “mobility of S96A and S96D phosphomutants” value [1] was “not affected”, the “caspase 3 activity, PACAP” value ([8]; 100 nM PACAP, n = 3, through activation of PKA) was “significantly reduced” and the “dose dependence of cAMP release” value [17] was “dose-dependent”. The cell death [18] was “significantly reduced”, the “amount of polyQ-AR phosphorylated at Ser96” value [9] was “significantly reduced” and the “expression of p21Cip1” value [4] was “induced the expression”. The “binding of CDK2 to p21Cip1” value [5] was “increased the binding”, the “polyQ-AR aggregation, HEK293T cells” value [10] was “reduced” and the “polyQ-AR aggregation, PC12 cells” value [11] was “reduced”. For the same molecule, the “cAMP production in vivo, PACAP” value [19] was “induces cAMP production in vivo”, the “degradation in the blood” value [20] was “rapidly degraded in the blood” and the metabolic stability [20] was “poor metabolic stability”. The “penetration into target tissues” value [21] was “scarce penetration into target tissues” and the “activation of AC” value [15] was “potent activator”.
In the case of “vasoactive intestinal peptide (HSDAVFTDNYTRLRKQMAVKKYLNSILN; ends and bridges not checked; UniProt P01282 125-152, looked up) [VIP]”, the “accumulation of the upper isoform of polyQ-AR, VIP” value ([1]; fig. S3) is given as “does not modify” and the “activation of AC” value [15] is given as “reduced ability to activate AC”.
